Measurements from ChEMBL document CHEMBL1154421, “In vitro suppression of K65R reverse transcriptase-mediated tenofovir- and adefovir-5'-diphosphate resistance conferred by the boranophosphonate derivatives” (Antimicrob Agents Chemother, 2007).

Key:
[1] = tested on: Human immunodeficiency virus 1; assay: Ratio of IC50 for HIV1 reverse transcriptase p66/p51 K65R mutant to IC50 for HIV1 wild type reverse transcriptase
Method in brief: (§1)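 Recombinant p66/p51 RT, coexpressed with HIV-1 protease in E. coli, affinity-purified and active-site titrated. Reactions used 10 nM RT, 250 µg/ml activated calf thymus DNA and 5 µM each dNTP with [3H]dATP (100 µCi/mmol), run for 15 min across increasing inhibitor. Samples spotted in duplicate on DE81 discs, washed in 0.3 M ammonium formate pH 8.0 and ethanol, then scintillation counted. IC50 averaged from at least three independent experiments.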

[2] = tested on: Human immunodeficiency virus type 1 reverse transcriptase (Human immunodeficiency virus 1), Q72547 [K65R]; assay: Binding affinity to HIV1 recombinant reverse transcriptase p66/p51 K65R mutant expressed in Escherichia coli assessed as ratio of catalytic rate constant to Kd for incorporation of drug to DNA by gel electrophoresis
Method in brief: (§2)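 Pre-steady-state single-nucleotide incorporation, rapid quench over 10 ms to 30 s. Primer is a 5'-32P-labelled 21-mer annealed to a 31-mer DNA template. Products resolved on 14% acrylamide/8 M urea gels and phosphorimaged. kpol and Kd fitted to a hyperbola.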

[3] = tested on: Human immunodeficiency virus type 1 reverse transcriptase (Human immunodeficiency virus 1), Q72547 [K65R]; assay: Binding affinity to HIV1 recombinant reverse transcriptase p66/p51 K65R mutant assessed as ratio of catalytic rate constant to Kd for dATP to drug by gel electrophoresis; method in brief: as §2
[4] = target: Human immunodeficiency virus type 1 reverse transcriptase (Human immunodeficiency virus 1) (UniProt Q72547); assay: Inhibition of HIV1 wild type reverse transcriptase p66/p51 DNA polymerase activity assessed as formation of terminated DNA products; parameters: concentration or dose not given beside the values; settings: concentration not given here
[5] = target: T1, Human immunodeficiency virus type 1 reverse transcriptase (Human immunodeficiency virus 1, UniProt Q72547, K65R); assay: Binding affinity to HIV1 recombinant reverse transcriptase p66/p51 K65R mutant expressed in Escherichia coli assessed as incorporation of drug to DNA by gel electrophoresis; method in brief: as §2
[6] = target: Human immunodeficiency virus type 1 reverse transcriptase (Human immunodeficiency virus 1) (UniProt Q72547); assay: Binding affinity to HIV1 wild type reverse transcriptase p66/p51 assessed as ratio of catalytic rate constant to Kd for dATP to drug by gel electrophoresis; method in brief: as §2
[7] = target: Human immunodeficiency virus type 1 reverse transcriptase (Human immunodeficiency virus 1) (UniProt Q72547); assay: Binding affinity to wild type reverse transcriptase assessed as ratio of catalytic rate constant to Kd for incorporation of drug to DNA by gel electrophoresis; method in brief: as §2
[8] = target: T2, Human immunodeficiency virus type 1 reverse transcriptase (Human immunodeficiency virus 1, UniProt Q72547); assay: Binding affinity to HIV1 wild type reverse transcriptase p66/p51 expressed in Escherichia coli assessed as incorporation of drug to DNA by gel electrophoresis; method in brief: as §2
[9] = tested on: Human immunodeficiency virus 1; assay: Inhibition of HIV1 […] reverse transcriptase p66/p51 R72A mutant DNA polymerase activity assessed as formation of terminated DNA products; settings: concentration not given here
Method in brief: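 Polymerization rate gel assay with WT or R72A RT (50 nM) and 25 nM 5'-labelled oligo(dA)21 annealed to poly(rU)31, in RT buffer at 37°C. Extension followed over the first seconds with dATP or analogues. Products separated by denaturing gel electrophoresis and autoradiographed.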

[10] = target: T1, Human immunodeficiency virus type 1 reverse transcriptase; assay: Inhibition of HIV1 reverse transcriptase p66/p51 K65R mutant expressed in Escherichia coli using calf thymus DNA substrate; method in brief: as §1
[11] = target: T2, Human immunodeficiency virus type 1 reverse transcriptase; assay: Inhibition of HIV1 wild type reverse transcriptase p66/p51 expressed in Escherichia coli using calf thymus DNA substrate; method in brief: as §1

SMILES | Ratio IC50 [1] | Ratio [2] | Ratio [3] | inhibition [4] [%] | Kd [5] [µM] | Ratio [6] | Ratio [7] | Kd [8] [µM] | inhibition [9] [%] | IC50 [10] [µM] | IC50 [11] [µM]
BP(=O)(CO[C@H](C)Cn1cnc2c(N)ncnc21)OP(=O)(O)OP(=O)(O)O (some centres undefined) | 1.2 | 0.17 | 10 | 74 | 35 | 9.6 | 0.7 | 33 | 45 | 18 | 14.5
Nc1ncnc2c1ncn2CCOCP(=O)(O)OP(=O)(O)OP(=O)(O)O [ADEFOVIR DIPHOSPHATE] | 6 | 0.1 | 17.9 | 72 | 7.7 | 7.7 | 0.9 | 7.9 | 1.6 | 52 | 8.3
C[C@H](Cn1cnc2c(N)ncnc21)OCP(=O)(O)OP(=O)(O)OP(=O)(O)O | 8 | 0.02 | 97.8 | 74 | 18 | 21.9 | 0.3 | 23 | 0.2 | 170 | 22
BP(=O)(COCCn1cnc2c(N)ncnc21)OP(=O)(O)OP(=O)(O)O (centres undefined) | 0.7 | 0.2 | 8.8 | 69 | 7.1 | 21.7 | 0.3 | 6.5 | 53 | 12 | 17
Nc1ncnc2c1ncn2[C@H]1C[C@H](O)[C@@H](COP(=O)(O)OP(=O)(O)OP(=O)(O)O)O1 |  | 1.7 |  | 75 | 6.9 |  | 6.7 | 7.5 |  |  | 
